An excerpt weighted towards active compounds, which were near 6.7% of everything screened.
CSC inhib = cancer stem cell inhibition | cancer stem cell-like cells viability, luminescence | inhibition, % at 7.5 µM | 1.1% of 300,000 active | AID 2717; in the data active = inhibition above about 75%; tested in HMLE shEcad cells
T cruzi repl = blocks replication of Trypanosoma cruzi; 1.4% of 300,000 active; T. cruzi beta-gal in NIH3T3, luminescence, 90 h; inhibition, % (test concentration not listed);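 active = mean inhibition across valid replicates above about 55%, limit read from the data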;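 also: signal also drops with host cell toxicity which is not excluded here; 0% = plate median of DMSO wells and 100% = zero luminescence signal; higher percent means less beta-gal luminescence so fewer parasites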
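System: Mouse NIH/3T3 fibroblasts infected with β-gal-expressing T. cruzi Tulahuen C4 | Quantity: NIH/3T3 cells, 5,000 per well | Reagent: 5000 reporter trypomastigotes per well | Dosing: Compound pinned at 50 nL/well, DMSO | Schedule: 3 h host attachment, then at least 90 h co-culture | Detection: GalScreen luminescence, 60 min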
CHOP inh = CHOP inhibition in unfolded protein response | 3.8% of 220,000 active | AID 2732 | inhibition, % at 10 µM | CHO-K1 CHOP-promoter luciferase, tunicamycin-induced, 15-18 h;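 active = compounds that reduced the stress-induced luciferase reporter signal by more than about 70% of percent inhibition, limit read from the data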;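 also: 0% = tunicamycin plus vehicle and 100% = wells without tunicamycin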
PREPL inhibitor = inhibits the human prolyl oligopeptidase-like enzyme | recombinant PREPL, fluorescence polarization activity-based probe | 0.68% of 320,000 active | inhibition, % at 5.96 µM | Q4J6C6; in the data active = inhibition above about 43%;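 also: 0% = enzyme with DMSO and 100% = wells lacking enzyme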
Target sequence (Q4J6C6 whole entry, looked up): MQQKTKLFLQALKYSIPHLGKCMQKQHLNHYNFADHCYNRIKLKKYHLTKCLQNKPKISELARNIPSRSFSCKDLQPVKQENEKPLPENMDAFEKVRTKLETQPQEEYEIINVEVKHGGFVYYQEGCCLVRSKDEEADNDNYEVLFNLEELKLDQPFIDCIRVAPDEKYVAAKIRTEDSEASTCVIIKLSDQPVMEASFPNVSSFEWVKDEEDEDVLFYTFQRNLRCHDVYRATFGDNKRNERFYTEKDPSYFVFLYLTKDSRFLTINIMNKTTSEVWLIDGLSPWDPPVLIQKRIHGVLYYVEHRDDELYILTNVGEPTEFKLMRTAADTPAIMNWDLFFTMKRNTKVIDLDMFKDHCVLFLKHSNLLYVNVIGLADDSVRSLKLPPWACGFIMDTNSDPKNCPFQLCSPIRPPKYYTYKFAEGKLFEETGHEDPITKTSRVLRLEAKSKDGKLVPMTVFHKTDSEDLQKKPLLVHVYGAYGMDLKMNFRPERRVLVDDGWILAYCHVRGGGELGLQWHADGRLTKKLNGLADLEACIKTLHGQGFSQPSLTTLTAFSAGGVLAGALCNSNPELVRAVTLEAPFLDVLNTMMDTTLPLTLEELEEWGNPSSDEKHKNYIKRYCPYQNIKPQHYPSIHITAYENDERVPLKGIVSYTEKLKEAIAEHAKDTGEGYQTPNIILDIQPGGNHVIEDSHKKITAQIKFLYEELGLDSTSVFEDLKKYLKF
NR3A LBD binder = modulators (binders) of human NR3A ligand-binding domain. NR3A LBD differential scanning fluorimetry, Tm shift; 0% = protein alone, 100% = glycine-bound protein. Tm shift relative to glycine control, % at 25 µM. 2.5% of 340,000 active. AID 1259313;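 active = melting temperature shift of at least 10% of the positive control shift, at one fixed dose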
Beta apoptosis = blocks beta cell apoptosis; protection from apoptosis, % (test concentration not listed); INS-1E cytokine-induced death, ATP luminescence, 48 h; percent of positive-control rescue, neutral wells zero; 0.8% of 300,000 active;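 active = Every replicate reaches about 75%, or at least half do and their mean reaches it too, limit read from the data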;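 also: 0% = cytokine-treated negative control wells and 100% = positive control rescue; higher means more ATP so stronger rescue from cytokine killing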
* marks the source's active call; other numbers are inactive results; x = no result given.

SMILES	CSC inhib	T cruzi repl	CHOP inh	PREPL inhibitor	NR3A LBD binder	Beta apoptosis
O=C(CN1C(=O)c2ccccc2S1(=O)=O)Nc1cc(S(=O)(=O)N2CCCCC2)ccc1Cl	x	x	x	x	-0.3	x
COCCn1c(SCC(=O)NC(=O)NCc2ccccc2)nc2ccccc21	-4.7	55.4*	48.7	3.7	4.1	2.0
O=C(COC(=O)C12CC3CC(CC(C3)C1)C2)NCCc1ccccc1	x	-4.0	77.0*	4.8	2.1	x
CC(=O)c1cccc(NC(=O)N[C@@H](CC(C)C)C(=O)O)c1	-6.2	-5.2	1.4	6.3	3.1	-17.5
O=[N+]([O-])/C=C/c1c(OCc2ccccc2)ccc2ccccc12	-9.3	54.3	110.3*	2.2	x	115.3*
Cc1cc(/C=C2/SC(=S)N(c3ccc([N+](=O)[O-])cc3)C2=O)c(C)n1-c1cccnc1	27.8	59.1*	71.1*	5.4	0.5	105.7*
N#CCCN(C(=O)COC(=O)COc1ccc(Cl)cc1)c1ccccc1	-2.0	-0.7	-4.6	33.2	-2.7	-3.5
CC(C)(C)c1ccc(C(=O)NCC(=O)N/N=C/c2cccnc2)cc1	-14.0	11.9	x	7.6	0.5	2.1
COc1ccc(C(=O)N2CCCN(C)CC2)cc1S(=O)(=O)N(C)Cc1ccccc1	-8.4	x	x	5.3	1.2	0.0
CN1OC[C@@H]2CN(Cc3ccc(Cl)cc3)[C@H](c3cccc(Br)c3)C[C@@H]21	x	x	x	x	-9.9	x
O=C(O)c1ccccc1-c1ccccc1C(=O)Nc1ccccc1	-0.7	-10.3	-3.9	-3.4	-11.2	-9.8
CC(=O)Nc1nc(-c2ccc([N+](=O)[O-])cc2)cs1	-9.4	4.4	8.3	-6.9	1.3	-2.4
CC1CCc2sc(C(=O)N/N=C/c3ccc(O)cc3)cc2C1 (centres undefined)	45.6	8.0	24.1	17.7	9.8	-7.4
N/C(=N\N=C/c1ccc(F)cc1)N/N=C\c1ccc(F)cc1	77.3*	14.7	x	27.1	4.7	7.8
Cc1cccc(-c2cc3nc4c(c(N5CCC6(CC5)OCCO6)n3n2)CCCC4)c1	48.2	x	x	11.3	15.3*	13.6
CCC1CCCCN1C(=O)CCn1c(=O)oc2ccccc21 (centres undefined)	-4.5	3.1	x	-3.9	0.2	-10.9
COc1ccc(Cn2c(-c3ccco3)nc3oc4cc(OC)ccc4c(=O)c3c2=O)cc1	-3.5	16.0	92.1*	2.7	-2.0	x
CC(C)C(=O)N1CCN(c2cc(N3CCN(C)CC3)c(F)cc2[N+](=O)[O-])CC1	-1.3	77.0*	8.4	0.8	-0.6	3.8
O=C(Nc1nc2ccc(F)cc2s1)c1cccs1	11.2	-0.3	16.7	-17.7	16.4*	33.1
O=C(c1ccc(OCCN2CCCCC2)cc1)c1c(-c2ccc(O)cc2)sc2cc(O)ccc12	85.3*	30.5	-13.0	26.7	-6.0	-1.8
COc1cc(C2SCC(=O)N2CCCN(C)C)cc(OC)c1OC (centres undefined)	-4.5	60.9*	27.7	3.3	-0.2	2.8
CSc1nnc2ccc(-c3cccs3)nn12	-17.1	-5.6	29.2	-9.7	-0.1	-1.7
O=C(O)C1CCCCC1C(=O)NCc1ccccn1 (centres undefined)	-1.3	-5.1	4.7	5.7	-2.0	-1.2
COc1ccccc1-c1cc(C(=O)Nc2cc(C)on2)no1	27.9	8.4	1.3	-0.2	-1.2	-10.7
CCO[C@H]1OC(C(=O)N2CCN(Cc3ccc4c(c3)OCO4)CC2)=C[C@@H](c2cn(C(C)=O)c3ccccc23)[C@@H]1CCCO	3.0	7.4	47.8	16.4	-1.3	-3.6
SMILES	CSC inhib	T cruzi repl	CHOP inh	PREPL inhibitor	NR3A LBD binder	Beta apoptosis
CCCCn1c(CN(Cc2ccccc2)Cc2ccccc2)nc2c1c(=O)n(C)c(=O)n2C	17.6	36.8	x	9.9	25.2*	0.4
Cc1nn(-c2ccccc2)c(N2CCCC2)c1/C=N/NC(=O)c1cc(-c2ccccn2)nc2ccccc12	10.2	4.1	24.6	22.1	-1.5	7.1
Cc1cc(/C=C2/NC(=O)N(c3ccccc3)C2=O)c(C)n1-c1cccnc1	-5.8	-3.1	-0.3	4.6	-7.2	-2.0
COc1ccc(-c2nnc(NC(=O)c3ccc(S(=O)(=O)N4CCCc5ccccc54)cc3)o2)cc1	x	63.3*	16.9	-0.6	5.6	3.2
CCCc1c(CC)c(=N)c2ccccc2n1C	-10.1	71.7*	2.6	10.4	-2.0	8.7
COCCn1c(=N)c(C(=O)NCCc2ccccc2)cc2c(=O)n3cccc(C)c3nc21	7.3	26.2	x	29.3	-1.9	-8.6
CCN(CC)c1ccc(/C=C2\C(=O)c3ccc(C(=O)O)cc3C2=O)cc1	-1.3	x	-38.0	5.5	5.4	-3.6
Cc1c(CN2CCC(CO)(Cc3cccc(C(F)(F)F)c3)CC2)c2ccccc2n1C	x	56.2*	20.7	18.7	-1.9	6.7
CC(=O)c1ccc(N=C2NC(=O)C(CO)(CO)S2)cc1	-6.7	-2.1	x	-0.8	-4.4	-1.6
O=C(NCc1cccc(C(F)(F)F)c1)N1CCN(C(=O)c2ccccc2)CC1	2.0	x	x	11.4	1.4	-6.0
O=C(C[n+]1ccc(C(=O)N/N=C/c2ccc(O)cc2)cc1)c1ccccc1	-8.9	-19.3	16.2	37.7	-7.0	-0.2
Nc1nonc1-n1nnc(C(=O)N/N=C/c2ccc(OCc3cccc(Cl)c3)cc2)c1CN1CCCCC1	-7.0	11.3	x	0.3	-3.8	-1.6
COc1ccc(CC(=O)N(C)Cc2ccc(C(C)(C)C)cc2)cc1S(=O)(=O)N1CCOCC1	-3.5	11.9	x	18.0	11.1*	-11.3
CCOC(=O)c1nn(-c2ccc(F)cc2)c(-c2ccccc2)c1C(=O)c1ccccc1	78.3*	38.7	-46.2	15.0	0.8	23.7
CC(NC(=O)c1ccc(N(C)C)cc1)C1CC2CCC1C2 (centres undefined)	x	x	78.8*	x	2.8	x
Cc1cccc(NC(=S)N/N=C/c2cccc(O)c2)c1C	80.5*	2.5	-3.8	13.0	-3.2	2.1
Cc1ccc(C(C)C)c(OCC(=O)NNC(=O)Cn2[nH]c(=O)c3ccccc3c2=O)c1	x	x	x	3.6	-0.3	-2.2
CCc1ccc(Nc2ncc3c(n2)CC(c2ccc(OC)cc2)CC3=O)cc1 (centres undefined)	13.4	21.7	50.0	-1.8	-1.7	4.2
COc1ccc(NC(=O)C2CCN(S(=O)(=O)c3c(C)noc3C)CC2)cc1Cl	2.7	25.0	57.9	1.4	15.7*	x
CCCC(=O)Nc1nc(C)c(-c2csc(Nc3cc(OC)ccc3OC)n2)s1	42.2	1.1	50.9	19.4	-0.2	3.0
CCC(c1nnnn1CCc1ccccc1)N(Cc1ccco1)Cc1cc2c(C)ccc(C)c2[nH]c1=O (centres undefined)	14.2	55.4*	90.2*	4.2	4.8	13.4
COc1ccc(CCNc2c(C)c(C)nc3ncnn23)cc1	x	-84.2	x	11.3	3.0	100.5*
CCCC(O)(c1ccc(Br)cc1)C(CN1CCOCC1)c1ccc(Cl)cc1 (centres undefined)	93.0*	-6.7	x	13.8	-1.4	12.7
Cc1ccc(S(=O)(=O)N[C@@H](C)C(=O)OCC(=O)N2c3ccccc3NC(=O)C2(C)C)cc1	9.7	x	x	8.8	2.5	-2.4
COc1ccc(CNC(=O)CN2CCC(NC(=O)c3ccccc3C)CC2)cc1	-2.9	-3.9	x	-5.0	-0.4	-6.8
